Columns and labels:
Mus musculus [1] = experiment: Anticonvulsant activity (ED50) was measured by maximal electroshock seizure test in mice by ip administration; No effective response; type: functional, organism-based
How it was run: (§1)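 Male albino CF No. 1 mice (18–25 g) were dosed ip and tested by maximal electroshock at the previously determined time of peak effect. Groups of at least eight mice received various doses until at least two points fell between 0% and 100% protection. ED50 and its 95% confidence interval were calculated. Single-dose entries give protection percentage at the indicated dose.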

Rattus norvegicus [2] = experiment: Minimal motor impairment activity by Rotarod test in rat following p.o. administration.; type: functional; conditions: po
How it was run: (§2)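 Minimal motor impairment in male Sprague–Dawley rats (100 g) after oral dosing was judged at the time of peak effect. The criterion was overt ataxia, abnormal gait and stance, and/or loss of placing response and muscle tone. Groups had at least eight rats across various doses, and the median impairing dose with its 95% confidence interval was calculated.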

Rattus norvegicus [3] = experiment: Anticonvulsant activity was measured by maximal electroshock seizure test in rat by po administration at 50 mg/kg; type: functional
How it was run: (§3)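 Maximal electroshock test in male albino Sprague–Dawley rats (100 g) after oral dosing, run at the previously determined time of peak effect. At least eight rats per group received various doses until at least two points lay between 0% and 100% protection. ED50 with 95% confidence interval was calculated. Single-dose entries report percent protection at that dose.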

[4] = Partition coefficient (logP); type: physicochemical; conditions: octanol/water
Mus musculus [5] = experiment: Minimal motor impairment activity by Rotarod test in mice following i.p. administration.; type: functional; conditions: ip
How it was run: (§4)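 Rotorod neurotoxicity test in male albino CF No. 1 mice dosed ip, run at the time of peak effect. Impairment was defined as failure to keep equilibrium for 60 s in each of three trials on the rotating rod. With groups of at least eight mice across various doses, the median motor-impairing dose and its 95% confidence interval were calculated.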

Mus musculus [6] = experiment: Minimal motor impairment activity of the compound was measured by Rotarod test in mice by ip administration; No effective response; type: functional, organism-based; how it was run: as §4
Rattus norvegicus [7] = experiment: Minimal motor impairment activity of the compound was measured by […] in rat by po administration; No effective response; type: functional, organism-based; how it was run: as §2
Rattus norvegicus [8] = experiment: Anticonvulsant activity was measured by maximal electroshock seizure test in rat by po administration; No effective response; type: functional, organism-based; how it was run: as §3
Mus musculus [9] = experiment: Anticonvulsant activity was measured by maximal electroshock seizure test in mice by ip administration; No effective response; type: functional, organism-based; how it was run: as §1
Mus musculus [10] = experiment: Anticonvulsant activity was measured by maximal electroshock seizure test in mice by ip administration; type: functional; how it was run: as §1
Rattus norvegicus [11] = experiment: Anticonvulsant activity was measured by maximal electroshock seizure test in rat by po administration; type: functional; how it was run: as §3
Mus musculus [12] = experiment: Anticonvulsant activity was measured by maximal electroshock seizure test in mice by ip administration at 30 mg/kg; type: functional; conditions: route intraperitoneal; how it was run: as §1
Rattus norvegicus [13] = experiment: Anticonvulsant activity in corneal kindled rats was determined when 25 mg/kg was administered orally; type: functional; conditions: route oral
How it was run: (§5)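 Corneally kindled male Sprague–Dawley rats (100 g), stimulated daily via corneal electrodes (8 mA, 60 Hz, 4 s) until 10 consecutive stage 5 seizures. Drug was dosed orally at 0.04 mL/10 g body weight. Seizure severity was scored after dosing, with abolition of the generalized stage 4/5 seizure (clonus, rearing and falling) as the endpoint.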

Rattus norvegicus [14] = experiment: Anticonvulsant activity in corneal kindled rats was determined when 50 mg/kg was administered orally; type: functional; conditions: route oral; how it was run: as §5
Rattus norvegicus [15] = experiment: Anticonvulsant activity in corneal kindled rats was determined when 75 mg/kg was administered orally; type: functional; conditions: route oral; how it was run: as §5
Rattus norvegicus [16] = experiment: Anticonvulsant activity in corneal kindled rats was determined when 100 mg/kg was administered orally; type: functional; conditions: route oral; how it was run: as §5
Mus musculus [17] = experiment: Anticonvulsant activity was measured by maximal electroshock seizure test in mice by ip administration at 100 mg/kg; type: functional; conditions: route intraperitoneal; how it was run: as §1
Rattus norvegicus [18] = experiment: Anticonvulsant activity (ED50) was measured by maximal electroshock seizure test in rat by po administration; No effective response; type: functional, organism-based; how it was run: as §3

Structure (SMILES) | logP [4] | ED50 (Rattus norvegicus [2]) [mg/kg] | ED50 (Mus musculus [5]) [mg/kg] | ED50 (Mus musculus [10]) [mg/kg] | further results
CC(C)COC(=O)c1[nH]cc(-c2ccc(Cl)cc2)c1N1CCOCC1 |  |  |  |  | ED50 (Mus musculus [6]): No effective response; ED50 (Rattus norvegicus [7]): No effective response; ED50 (Rattus norvegicus [8]): No effective response; ED50 (Mus musculus [9]): No effective response
COC(=O)c1[nH]cc(-c2ccc(Cl)cc2)c1N(C)CCN(C)C | 3.3 | > 50 | < 30 |  | Protection (Mus musculus [12]): 100%; Protection (Rattus norvegicus [3]): 100%
Clc1ccc(-c2c[nH]nc2N2CCOCC2)cc1 |  | > 50 | 300 | 47 | Protection (Rattus norvegicus [3]): 100%
COC(=O)c1[nH]cc(-c2ccc(Br)cc2)c1N1CCOCC1 | 3.8 | > 500 | 166 | 27.8 | ED50 (Rattus norvegicus [11]): 2.5 mg/kg; Seizure score (Rattus norvegicus [13]): 4.3; Seizure score (Rattus norvegicus [14]): 3.7; Seizure score (Rattus norvegicus [15]): 1.7; Seizure score (Rattus norvegicus [16]): 1.9
COC(=O)c1[nH]cc(-c2ccccc2C)c1N1CCOCC1 | 2.8 | > 50 | > 100 |  | Protection (Mus musculus [17]): 60%; Protection (Rattus norvegicus [3]): 50%
Clc1ccc(-c2cnoc2N2CCOCC2)cc1 |  |  |  |  | ED50 (Mus musculus [6]): No effective response; ED50 (Rattus norvegicus [7]): No effective response; ED50 (Rattus norvegicus [8]): No effective response; ED50 (Mus musculus [9]): No effective response
COC(=O)CCc1c(N2CCOCC2)c(-c2ccc(Cl)cc2)cn1C |  |  |  |  | ED50 (Mus musculus [6]): No effective response; ED50 (Rattus norvegicus [7]): No effective response; ED50 (Rattus norvegicus [8]): No effective response; ED50 (Mus musculus [9]): No effective response
COCCNC(=O)c1[nH]cc(-c2ccc(Cl)cc2)c1N1CCOCC1 | 3.3 |  |  |  | 
CCCNC(=O)c1[nH]cc(-c2ccc(Cl)cc2)c1N1CCOCC1 | 4.2 |  |  |  | 

Now from value to compound, other results behind:

logP [4] | Structure (SMILES) | ED50 (Rattus norvegicus [2]) [mg/kg] | ED50 (Mus musculus [5]) [mg/kg] | ED50 (Mus musculus [10]) [mg/kg] | further results
3.3 | CN1CCN(C(=O)c2[nH]cc(-c3ccc(Cl)cc3)c2N2CCOCC2)CC1 | > 50 | > 300 |  | ED50 (Mus musculus [1]): No effective response; Protection (Rattus norvegicus [3]): 50%
3.9 | CCOC(=O)c1[nH]cc(-c2ccc(Cl)cc2)c1N1CCOCC1 | > 500 | 158 | 49.9 | ED50 (Rattus norvegicus [11]): 7.9 mg/kg
3.1 | O=C(c1[nH]cc(-c2ccc(Cl)cc2)c1N1CCOCC1)N1CCOCC1 |  |  |  | 
3.1 | COC(=O)c1c(N2CCOCC2)c(-c2ccc(Cl)cc2)cn1C(=O)N1CCOCC1 |  |  |  | 
3.5 | COC(=O)c1[nH]cc(-c2ccc(Cl)cc2)c1N1CCOCC1 | > 500 | 56.4 | 58.1 | ED50 (Rattus norvegicus [11]): 11.4 mg/kg
3.5 | COC(=O)c1c(N2CCOCC2)c(-c2ccc(Cl)cc2)cn1C(C)=O | > 250 | 35.4 | 33.1 | ED50 (Rattus norvegicus [11]): 13.6 mg/kg
4.2 | CCS(=O)(=O)n1cc(-c2ccc(Cl)cc2)c(N2CCOCC2)c1C(=O)OC |  |  |  | ED50 (Mus musculus [6]): No effective response; ED50 (Mus musculus [1]): No effective response; ED50 (Rattus norvegicus [7]): No effective response; ED50 (Rattus norvegicus [18]): No effective response
